Experimental findings from ChEMBL document CHEMBL1143867, “Novel three-component synthesis and antiproliferative properties of diversely functionalized pyrrolines” (2008) are described below.

Activity calls are given as the source filed them. The rule behind the calls is not given here.

Assay [1] has as its system Jurkat. Put plainly: Induction of apoptosis in human Jurkat cells assessed as viable cells at 5 uM after 48 hrs by flow cytometry relative to control. Format: functional. The following applies: read-out: Activity. In outline:
(§1)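 Jurkat human T-cell leukemia cells were exposed to compound for 48 h and then stained with annexin-V/propidium iodide for flow cytometry. Apoptotic and live cell percentages are expressed relative to a DMSO control. Values are mean ± SD from two independent experiments, each run in 3 replicates.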

Assay [2] concerns Jurkat. Put plainly: Induction of apoptosis in human Jurkat cells after 48 hrs at 5 uM by flow cytometry relative to control. Format: functional. The essentials: as §1
The test system of a further assay is HeLa. Put plainly: Antiproliferative activity against human HeLa cells after 48 hrs by MTT assay relative to control. It counts as functional, cell-based. In outline:
(§2)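 Cells (HeLa cervical or MCF7/AZ breast adenocarcinoma) exposed to test agents 48 h; mixtures at final 100 μM, individual isomers at final 100, 50 and 5 μM. Viability read by MTT (mitochondrial dehydrogenase activity), expressed as % remaining viability vs DMSO control. Two independent experiments, each in 4 replicates; mean ± SD.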

Another assay deals with MCF7/AZ. Put plainly: Antiproliferative activity against human MCF7/AZ cells after 48 hrs by MTT assay relative to control. Format: functional, cell-based. In outline: as §2
For orientation: Tetrazolium assays rely on reduction of a dye to a coloured formazan, in cell work by metabolically active cells.

Assay [3] has as its system Jurkat. Put plainly: Induction of apoptosis in human Jurkat cells after 48 hrs at 50 uM by flow cytometry relative to control. It counts as functional. In outline: (§3)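 Jurkat T-cell leukemia cells treated 48 h with test agents at 50 μM (podophyllotoxin reference at 5 μM). Flow cytometric annexin-V/propidium iodide staining scored % apoptotic cells and % live cells, each relative to DMSO control. Two independent experiments, each in 3 replicates; mean ± SD.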
In general terms: Flow cytometry measures light scatter and fluorescence of single cells or particles in a stream.

In assay [4] the test system is Jurkat. In words: Growth inhibition of human Jurkat cells assessed as decrease in cell count at 50 uM by Trypan blue dye exclusion method. It counts as functional, cell-based.
In assay [5] the test system is Jurkat. Put plainly: Induction of apoptosis in human Jurkat cells assessed as viable cells at 50 uM after 48 hrs by flow cytometry relative to control. It counts as functional. The following applies: read-out: Activity. In outline:
as §3

Assay [6] relates to Jurkat. Put plainly: Growth inhibition of human Jurkat cells at 50 uM by Trypan blue dye exclusion method. It counts as functional, cell-based.

On to `COc1cc([C@@H]2c3cc4c(cc3[C@H](O)[C@H]3COC(=O)[C@H]23)OCO4)cc(OC)c1OC` [PODOFILOX], for which the viability at 5 µM with Jurkat [1] turned out to be 22%. This compound registered an Activity with Jurkat [2] of 63%.

As to `COc1ccc(S(=O)(=O)N2C(N)=C(C#N)[C@@H](c3ccccc3)[C@H]2C(=O)c2ccc(Br)cc2)cc1` (relative stereo), the result in the assay on HeLa and in the assay on MCF7/AZ was Active.

Turning to `Cc1ccc(S(=O)(=O)N2C(N)=C(C#N)[C@@H](c3ccccc3)[C@H]2C(=O)c2ccc(Br)cc2)cc1` (relative stereo), the outcome with HeLa, in the assay on MCF7/AZ and with Jurkat [4] was Active. The Activity in the assay on Jurkat [3] is reported as 30%. The viability at 50 µM in the assay with Jurkat [5] is 56%.

For the compound `Cc1ccc(S(=O)(=O)N2C(N)=C(C#N)[C@@H](c3ccccc3)[C@@H]2C(=O)c2ccc(Br)cc2)cc1` (relative stereo), the outcome in the assay with HeLa, in the assay on MCF7/AZ and with Jurkat [6] was Active. Further, the Activity in the assay on Jurkat [3] amounted to 3%. In addition, in the assay with Jurkat [5], the viability at 50 µM turned out to be 96%.

For `COc1ccc(S(=O)(=O)N2C(N)=C(C#N)[C@@H](c3ccccc3)[C@@H]2C(=O)c2ccc(Br)cc2)cc1` (relative stereo), the outcome in the assay with HeLa and in the assay on MCF7/AZ was Active.
